{"data": "Measured values of several laboratories", "note": "Each line is one published result; the experiments were not run side by side."}
{"Structure (SMILES)": "CN(C)CCc1c[nH]c2ccccc12", "system": "human, plasma", "conditions": "intravenous, 9 mg, healthy volunteers, infusion", "measurement": "Cmax", "result": "20.8 ng/mL"}
{"Structure (SMILES)": "CC[C@H](C)[C@H](NC(=O)[C@H](CC(C)C)NC(=O)[C@H](Cc1c[nH]c2ccccc12)NC(=O)[C@H](CCC(N)=O)NC(=O)[C@@H](NC(=O)[C@H](Cc1ccccc1)NC(=O)[C@H](C)NC(=O)[C@H](CCCCNC(=O)COCCOCCNC(=O)COCCOCCNC(=O)CC[C@H](NC(=O)CCCCCCCCCCCCCCCCCCC(=O)O)C(=O)O)NC(=O)[C@H](CCC(N)=O)NC(=O)[C@H](C)NC(=O)[C@@H](NC(=O)[C@H](CCCCN)NC(=O)[C@H](CC(=O)O)NC(=O)[C@H](CC(C)C)NC(=O)C(C)(C)NC(=O)[C@@H](NC(=O)[C@H](CO)NC(=O)[C@H](Cc1ccc(O)cc1)NC(=O)[C@H](CC(=O)O)NC(=O)[C@H](CO)NC(=O)[C@@H](NC(=O)[C@H](Cc1ccccc1)NC(=O)[C@@H](NC(=O)CNC(=O)[C@H](CCC(=O)O)NC(=O)C(C)(C)NC(=O)[C@@H](N)Cc1ccc(O)cc1)[C@@H](C)O)[C@@H](C)O)[C@@H](C)CC)[C@@H](C)CC)C(C)C)C(=O)N[C@@H](C)C(=O)NCC(=O)NCC(=O)N1CCC[C@H]1C(=O)N[C@@H](CO)C(=O)N[C@@H](CO)C(=O)NCC(=O)N[C@@H](C)C(=O)N1CCC[C@H]1C(=O)N1CCC[C@H]1C(=O)N1CCC[C@H]1C(=O)N[C@@H](CO)C(N)=O", "system": "human, plasma", "conditions": "subcutaneous, 1.5 mg, multiple doses, healthy volunteers", "measurement": "Cmax", "result": "198 ng/mL"}
{"Structure (SMILES)": "COc1ccc2c(c1)[C@]13CCCC[C@@H]1[C@H](C2)N(C)CC3", "system": "Caco-2", "conditions": "10 µM, pH 6.5", "measurement": "efflux ratio", "result": 2}
{"Structure (SMILES)": "Cc1ncc2n1-c1ccc(Cl)cc1C(c1ccccc1F)=NC2", "system": "human, plasma", "conditions": "oral, 2 mg", "measurement": "Cmax", "result": "10.3 ng/mL"}
{"Structure (SMILES)": "N=C(N)NCCC[C@@H](NC(=O)[C@@H](N)Cc1ccccc1)C(=O)N[C@@H](Cc1ccccc1)C(=O)N[C@@H](CCCCN)C(N)=O", "system": "human, plasma", "conditions": "subcutaneous, 25 mg, patients", "measurement": "Cmax", "result": "973 ng/mL"}
{"Structure (SMILES)": "CN1CCCCC1Cn1cc(C(=O)c2cc([N+](=O)[O-])ccc2I)c2ccccc21 (racemic)", "system": "mouse, brain", "conditions": "intravenous, 25 mg/kg", "measurement": "Tmax", "result": "15 min"}
{"Structure (SMILES)": "O=C(NCc1ccc(F)cc1)c1cccc(Nc2ccc(-c3ccccc3)nn2)c1", "target or system": "FRT", "assay": "cell growth or viability, MTS", "conditions": "48 h", "measurement": "CC50", "result": "> 100 µM"}
{"Structure (SMILES)": "c1cc([C@H]2CC[C@]3(CC2)OO[C@]2(O3)C3CC4CC(C3)CC2C4)ccc1OCCN1CCOCC1", "system": "human, plasma", "conditions": "oral, 1200 mg, patients", "measurement": "Cmax", "result": "1500 ng/mL"}
{"Structure (SMILES)": "N=c1c2c(-c3ccccc3)c(-c3ccccc3)n(Cc3ccccc3)c2ncn1[C@H]1CC[C@H](O)CC1", "system": "male cynomolgus monkey, plasma", "conditions": "oral, 1 mg/kg, single dose", "measurement": "bioavailability", "result": "> 80%"}
{"Structure (SMILES)": "CCOC(=O)c1c(NCc2ccc(SC)cc2)c2cccc(C)c2[nH]c1=O", "target or system": "FRT", "assay": "cell growth or viability, MTS", "conditions": "48 h", "measurement": "CC50", "result": "91.6 µM"}
